What was measured:
Assay type in all cases: cell-based
L858R EGFR = L858R EGFR (Homo sapiens, UniProt P00533, L858R); test: L858R EGFR degradation, immunoblot in H3255 cells; conditions: 24 hours
Method in brief: (§1)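 Cells cultured in RPMI-1640 with 10% FBS and 1% penicillin-streptomycin at 37°C, 5% CO2. They were treated for 24 hours with increasing concentrations of a gefitinib-based PROTAC. Cells were lysed in Tris pH 7.5/NP-40/deoxycholate buffer with phosphatase and protease inhibitors, then cleared at 16,000 × g. Protein was normalised by BCA, resolved by 8% SDS-PAGE, blotted to nitrocellulose, detected by ECL and quantified by densitometry.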

exon 19 del EGFR = exon 19 del EGFR (Homo sapiens, UniProt P00533, DEL746-750); test: Exon 19 deletion EGFR degradation, immunoblot in HCC827 cells; conditions: 24 hours
Method in brief: as §1

EGFR = EGFR (Homo sapiens, UniProt P00533); test: EGFR degradation, immunoblot of treated cells; conditions: Figure S2, cell line not given

COc1cc2ncnc(Nc3ccc(F)c(Cl)c3)c2cc1OCCCCCOCCOCCC(=O)N[C@H](C(=O)N1C[C@H](O)C[C@H]1C(=O)NCc1ccc(-c2scnc2C)cc1)C(C)(C)C [Compound 3]
degradation of L858R EGFR (L858R EGFR): enabled the degradation
degradation of exon-19 deletion EGFR (exon 19 del EGFR): enabled the degradation
WT EGFR degradation (EGFR): sparing the WT EGFR

Source: article PMC5831399 (Cell chemical biology, 2017)
